From ChEMBL document CHEMBL1641559, “Facile synthesis and biological evaluation of 3,3-diphenylpropanoyl piperazines as T-type calcium channel blockers” (Bioorg Med Chem Lett, 2011)

Columns and labels:
[1] = target: T1, Voltage-dependent T-type calcium channel subunit alpha-1G (Homo sapiens, UniProt O43497); assay: Inhibition of T-type alpha1G calcium channel
Outline: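 HEK293 cells stably expressing α1G and Kir2.1 were seeded at 4 × 10⁴ cells/well and used the next day. They were loaded with 5 µM fluo3/AM and 0.001% Pluronic F-127 for 60 min at room temperature in Hepes buffer (pH 7.4). Channels were activated by 70 mM KCl depolarization in buffer containing 10 mM CaCl₂, and the rise in intracellular Ca²⁺ was read by fluorescence (FDSS6000).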

[2] = target: T1, Voltage-dependent T-type calcium channel subunit alpha-1G; assay: Inhibition of T-type alpha1G calcium channel expressed in HEK293 cells assessed as Kcl-induced depolarization at 10 uM; assay type: cell-based
Outline: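 HEK293 cells stably expressing alpha1G plus Kir2.1, grown in DMEM/10% FBS with penicillin, streptomycin, geneticin and puromycin at 37 °C, 5% CO2; seeded 4 × 10^4 cells/well, used next day. Loaded 60 min at room temperature with 5 µM fluo3/AM and 0.001% Pluronic F-127 in Hepes buffer (pH 7.4). Channels activated by 70 mM KCl with 10 mM CaCl2; rise in intracellular Ca2+ read by FDSS6000 fluorescence.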

[3] = target: T1, Voltage-dependent T-type calcium channel subunit alpha-1G; assay: Inhibition of T-type alpha1G calcium channel expressed in HEK293 cells by whole-cell patch-clamp method
[4] = target: Voltage-gated inwardly rectifying potassium channel KCNH2 (Homo sapiens, UniProt Q12809); assay: Inhibition of human hERG
Sequence of Voltage-gated inwardly rectifying potassium channel KCNH2 (Q12809 whole entry): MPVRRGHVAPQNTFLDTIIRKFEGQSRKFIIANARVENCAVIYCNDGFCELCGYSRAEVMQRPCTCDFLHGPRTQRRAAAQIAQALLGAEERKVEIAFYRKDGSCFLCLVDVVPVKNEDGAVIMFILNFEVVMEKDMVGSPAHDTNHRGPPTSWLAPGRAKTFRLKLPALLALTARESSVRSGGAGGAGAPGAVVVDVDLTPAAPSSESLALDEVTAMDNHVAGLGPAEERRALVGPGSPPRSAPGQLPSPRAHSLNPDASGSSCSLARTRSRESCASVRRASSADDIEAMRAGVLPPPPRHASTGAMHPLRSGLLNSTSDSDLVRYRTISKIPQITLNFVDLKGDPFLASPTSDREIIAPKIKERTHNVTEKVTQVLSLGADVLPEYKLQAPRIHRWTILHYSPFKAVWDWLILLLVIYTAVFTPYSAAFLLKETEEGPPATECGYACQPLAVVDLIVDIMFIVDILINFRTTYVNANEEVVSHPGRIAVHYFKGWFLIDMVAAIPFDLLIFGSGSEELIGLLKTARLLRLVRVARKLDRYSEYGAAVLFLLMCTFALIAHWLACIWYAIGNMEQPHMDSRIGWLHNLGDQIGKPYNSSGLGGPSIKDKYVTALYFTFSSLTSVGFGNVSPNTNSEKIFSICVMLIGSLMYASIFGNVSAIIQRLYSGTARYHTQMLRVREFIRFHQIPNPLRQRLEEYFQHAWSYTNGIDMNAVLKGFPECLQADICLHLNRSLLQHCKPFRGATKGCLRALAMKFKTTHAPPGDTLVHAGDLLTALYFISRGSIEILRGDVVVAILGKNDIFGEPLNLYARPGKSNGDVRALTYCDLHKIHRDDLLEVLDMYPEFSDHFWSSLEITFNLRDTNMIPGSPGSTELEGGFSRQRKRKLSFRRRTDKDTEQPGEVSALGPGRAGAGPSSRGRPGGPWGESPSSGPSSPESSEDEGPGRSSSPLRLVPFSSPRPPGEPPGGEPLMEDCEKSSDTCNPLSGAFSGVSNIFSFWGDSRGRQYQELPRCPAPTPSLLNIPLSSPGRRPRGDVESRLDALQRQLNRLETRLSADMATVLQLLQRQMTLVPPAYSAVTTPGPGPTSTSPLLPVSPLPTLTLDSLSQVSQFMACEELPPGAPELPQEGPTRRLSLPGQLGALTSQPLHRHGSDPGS

T1 sequence (O43497 whole entry): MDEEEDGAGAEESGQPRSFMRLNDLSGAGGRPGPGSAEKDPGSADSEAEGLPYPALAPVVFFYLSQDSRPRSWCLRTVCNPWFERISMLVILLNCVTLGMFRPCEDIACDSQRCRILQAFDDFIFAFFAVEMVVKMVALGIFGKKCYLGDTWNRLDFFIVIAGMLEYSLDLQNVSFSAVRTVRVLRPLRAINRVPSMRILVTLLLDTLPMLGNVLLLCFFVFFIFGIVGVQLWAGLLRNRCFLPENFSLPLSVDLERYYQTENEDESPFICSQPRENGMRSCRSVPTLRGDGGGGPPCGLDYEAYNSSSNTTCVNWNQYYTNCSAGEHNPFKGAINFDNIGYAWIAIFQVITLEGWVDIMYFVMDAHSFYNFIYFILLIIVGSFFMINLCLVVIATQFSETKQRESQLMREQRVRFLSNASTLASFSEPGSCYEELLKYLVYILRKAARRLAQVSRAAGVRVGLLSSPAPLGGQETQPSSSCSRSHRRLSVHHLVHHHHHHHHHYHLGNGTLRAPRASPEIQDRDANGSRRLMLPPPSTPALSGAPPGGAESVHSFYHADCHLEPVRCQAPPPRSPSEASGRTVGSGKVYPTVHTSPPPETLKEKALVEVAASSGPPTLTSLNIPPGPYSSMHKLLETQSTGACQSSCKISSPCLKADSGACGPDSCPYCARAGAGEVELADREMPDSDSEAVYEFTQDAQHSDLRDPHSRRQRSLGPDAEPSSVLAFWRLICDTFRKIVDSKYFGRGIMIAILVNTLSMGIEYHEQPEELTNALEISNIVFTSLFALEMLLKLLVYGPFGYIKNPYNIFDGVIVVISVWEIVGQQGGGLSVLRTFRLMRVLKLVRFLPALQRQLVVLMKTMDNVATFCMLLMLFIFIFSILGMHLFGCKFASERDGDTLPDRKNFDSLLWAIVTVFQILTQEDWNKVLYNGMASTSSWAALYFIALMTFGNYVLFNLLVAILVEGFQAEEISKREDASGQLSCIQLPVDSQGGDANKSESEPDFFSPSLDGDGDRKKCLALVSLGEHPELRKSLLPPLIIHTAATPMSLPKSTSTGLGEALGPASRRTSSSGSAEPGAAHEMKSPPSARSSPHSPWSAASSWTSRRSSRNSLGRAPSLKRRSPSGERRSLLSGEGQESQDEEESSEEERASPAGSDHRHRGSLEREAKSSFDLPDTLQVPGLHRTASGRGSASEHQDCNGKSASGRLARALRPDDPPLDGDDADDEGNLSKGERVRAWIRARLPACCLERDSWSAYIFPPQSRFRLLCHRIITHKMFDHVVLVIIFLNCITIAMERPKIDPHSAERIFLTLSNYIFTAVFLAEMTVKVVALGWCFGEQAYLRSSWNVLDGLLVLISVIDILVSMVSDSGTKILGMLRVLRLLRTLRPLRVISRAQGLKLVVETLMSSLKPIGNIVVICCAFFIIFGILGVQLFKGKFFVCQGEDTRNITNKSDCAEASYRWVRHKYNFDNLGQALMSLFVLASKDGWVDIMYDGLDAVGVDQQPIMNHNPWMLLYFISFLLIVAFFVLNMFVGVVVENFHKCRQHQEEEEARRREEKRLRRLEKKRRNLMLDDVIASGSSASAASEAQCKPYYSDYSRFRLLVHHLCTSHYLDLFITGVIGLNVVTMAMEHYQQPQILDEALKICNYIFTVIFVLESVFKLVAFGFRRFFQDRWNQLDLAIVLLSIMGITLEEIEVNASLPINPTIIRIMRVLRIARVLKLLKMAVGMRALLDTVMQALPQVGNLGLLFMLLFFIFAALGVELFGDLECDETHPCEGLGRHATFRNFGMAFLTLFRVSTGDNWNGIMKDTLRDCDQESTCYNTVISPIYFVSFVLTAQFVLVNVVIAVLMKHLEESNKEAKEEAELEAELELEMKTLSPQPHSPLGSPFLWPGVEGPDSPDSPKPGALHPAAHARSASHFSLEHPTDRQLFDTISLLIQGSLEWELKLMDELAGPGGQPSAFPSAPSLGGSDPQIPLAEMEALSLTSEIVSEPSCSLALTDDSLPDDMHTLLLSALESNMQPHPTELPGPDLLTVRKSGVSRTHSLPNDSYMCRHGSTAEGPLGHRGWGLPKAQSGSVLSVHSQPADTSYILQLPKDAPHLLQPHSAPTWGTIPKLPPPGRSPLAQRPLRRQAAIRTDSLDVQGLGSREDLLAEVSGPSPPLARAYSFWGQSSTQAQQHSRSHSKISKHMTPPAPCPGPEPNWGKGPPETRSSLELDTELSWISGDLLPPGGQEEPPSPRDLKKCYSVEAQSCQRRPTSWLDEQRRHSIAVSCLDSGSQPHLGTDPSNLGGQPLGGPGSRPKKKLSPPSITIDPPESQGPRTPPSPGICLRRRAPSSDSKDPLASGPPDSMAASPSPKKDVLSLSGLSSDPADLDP

O=c1[nH]c2ccccc2n1C1CCN(CCCC(c2ccc(F)cc2)c2ccc(F)cc2)CC1 [PIMOZIDE]
Kd [1]: 40 nM

O=C(CC(c1ccc(F)cc1)c1cccc(F)c1)N1CCN(Cc2nc(C(=O)N3CCOCC3)co2)CC1 (centres undefined)
inhibition [2]: 36.9%

COC(=O)c1coc(CN2CCN(C(=O)CC(c3ccc(C(F)(F)F)cc3)c3cccc(F)c3)CC2)n1 (centres undefined)
inhibition [2]: 57.6%

O=C(CC(c1ccc(Br)cc1)c1cccc(F)c1)N1CCN(Cc2nc(CO)co2)CC1 (centres undefined)
inhibition [2]: 21.3%

O=C(CC(c1ccc(C(F)(F)F)cc1)c1cccc(F)c1)N1CCN(Cc2nc(C(=O)N3CCOCC3)co2)CC1 (centres undefined)
inhibition [2]: 53.4%

COc1ccc(C(CC(=O)N2CCN(Cc3nc4ccc(C)cc4o3)CC2)c2cccc(F)c2)cc1 (centres undefined)
inhibition [2]: 52%

Cc1ccc2nc(CN3CCN(C(=O)CC(c4ccc(F)cc4)c4ccc(Br)cc4)CC3)oc2c1 (centres undefined)
inhibition [2]: 11.2%

COc1ccc(C(CC(=O)N2CCN(Cc3nc(C(=O)O)co3)CC2)c2ccc(F)cc2)cc1 (centres undefined)
inhibition [2]: 7.68%

O=C(O)c1coc(CN2CCN(C(=O)CC(c3ccc(F)cc3)c3ccc(F)cc3)CC2)n1
inhibition [2]: 3.84%

COc1ccc(C(CC(=O)N2CCN(Cc3nc4ccc(C)cc4o3)CC2)c2ccccc2)cc1 (centres undefined)
IC50 [3]: 2480 nM | inhibition [2]: 63.5%

COC(=O)c1coc(CN2CCN(C(=O)CC(c3ccc(Cl)cc3)c3cccc(F)c3)CC2)n1 (centres undefined)
inhibition [2]: 24.5%

Cc1ccc2nc(CN3CCN(C(=O)CC(c4ccccc4)c4ccc(Cl)cc4)CC3)oc2c1 (centres undefined)
inhibition [2]: 25.9%

O=C(CC(c1ccc(C(F)(F)F)cc1)c1cccc(F)c1)N1CCN(Cc2nc(CO)co2)CC1 (centres undefined)
inhibition [2]: 19.2%

Cc1ccc2nc(CN3CCN(C(=O)CC(c4ccc(C(F)(F)F)cc4)c4cccc(F)c4)CC3)oc2c1 (centres undefined)
inhibition [2]: 26.4%

COC(=O)c1coc(CN2CCN(C(=O)CC(c3ccc(Br)cc3)c3cccc(F)c3)CC2)n1 (centres undefined)
inhibition [2]: 36.6%

COC(=O)c1coc(CN2CCN(C(=O)CC(c3ccccc3)c3ccc(C(F)(F)F)cc3)CC2)n1 (centres undefined)
IC50 [3]: 17000 nM | inhibition [2]: 60.4%

COc1ccc(C(CC(=O)N2CCN(Cc3nc4ccc(C)cc4o3)CC2)c2ccc(F)cc2)cc1 (centres undefined)
inhibition [2]: 23.3%

O=C(CC(c1ccc(Cl)cc1)c1cccc(F)c1)N1CCN(Cc2nc(C(=O)N3CCOCC3)co2)CC1 (centres undefined)
inhibition [2]: 48.6%

Cc1ccc2nc(CN3CCN(C(=O)CC(c4ccc(F)cc4)c4ccc(C(F)(F)F)cc4)CC3)oc2c1 (centres undefined)
inhibition [2]: 9.84%

COC(=O)c1coc(CN2CCN(C(=O)CC(c3ccc(OC)cc3)c3cccc(F)c3)CC2)n1 (centres undefined)
inhibition [2]: 25.5%

Cc1ccc2nc(CN3CCN(C(=O)CC(c4ccc(F)cc4)c4cccc(F)c4)CC3)oc2c1 (centres undefined)
inhibition [2]: 44.9%

COC(=O)c1coc(CN2CCN(C(=O)CC(c3ccccc3)c3ccc(OC)cc3)CC2)n1 (centres undefined)
inhibition [2]: 22.8%

Cc1ccc2nc(CN3CCN(C(=O)CC(c4ccccc4)c4ccc(F)cc4)CC3)oc2c1 (centres undefined)
IC50 [3]: 1290 nM | inhibition [2]: 42.7%

Cc1ccc2nc(CN3CCN(C(=O)CC(c4ccccc4)c4ccc(C(F)(F)F)cc4)CC3)oc2c1 (centres undefined)
inhibition [2]: 22.4%

Cc1ccc2nc(CN3CCN(C(=O)CC(c4ccc(F)cc4)c4ccc(Cl)cc4)CC3)oc2c1 (centres undefined)
inhibition [2]: 15.5%

O=C(CC(c1ccc(Cl)cc1)c1cccc(F)c1)N1CCN(Cc2nc(CO)co2)CC1 (centres undefined)
inhibition [2]: 19.2%

COC(=O)c1coc(CN2CCN(C(=O)CC(c3ccc(F)cc3)c3cccc(F)c3)CC2)n1 (centres undefined)
inhibition [2]: 44.5%

O=C(CC(c1ccc(Br)cc1)c1cccc(F)c1)N1CCN(Cc2nc(C(=O)N3CCOCC3)co2)CC1 (centres undefined)
inhibition [2]: 44.6%

COC(=O)c1coc(CN2CCN(C(=O)CC(c3ccc(F)cc3)c3ccc(Cl)cc3)CC2)n1 (centres undefined)
IC50 [3]: 8800 nM | inhibition [2]: 45.1%

COC(=O)c1coc(CN2CCN(C(=O)CC(c3ccc(F)cc3)c3ccc(C(F)(F)F)cc3)CC2)n1 (centres undefined)
IC50 [3]: 1730 nM | inhibition [2]: 51.8%

COc1ccc(C(CC(=O)N2CCN(Cc3nc(C(=O)N4CCOCC4)co3)CC2)c2cccc(F)c2)cc1 (centres undefined)
inhibition [2]: 19.7%

COc1ccc(C(CC(=O)N2CCN(Cc3nc(CO)co3)CC2)c2cccc(F)c2)cc1 (centres undefined)
inhibition [2]: 4.9%

Cc1ccc2nc(CN3CCN(C(=O)CC(c4ccccc4)c4ccc(Br)cc4)CC3)oc2c1 (centres undefined)
inhibition [2]: 13.6%

O=C(O)c1coc(CN2CCN(C(=O)CC(c3ccc(F)cc3)c3ccc(C(F)(F)F)cc3)CC2)n1 (centres undefined)
inhibition [2]: 3.62%

O=C(O)c1coc(CN2CCN(C(=O)CC(c3ccc(F)cc3)c3ccc(Br)cc3)CC2)n1 (centres undefined)
inhibition [2]: 5.42%

O=C(CC(c1ccc(F)cc1)c1cccc(F)c1)N1CCN(Cc2nc(CO)co2)CC1 (centres undefined)
inhibition [2]: 13.7%

COC(=O)c1coc(CN2CCN(C(=O)CC(c3ccc(F)cc3)c3ccc(Br)cc3)CC2)n1 (centres undefined)
IC50 [4]: 2230 nM | IC50 [3]: 830 nM | inhibition [2]: 42.1%

O=C(O)c1coc(CN2CCN(C(=O)CC(c3ccc(F)cc3)c3ccc(Cl)cc3)CC2)n1 (centres undefined)
inhibition [2]: 3.62%

COC(=O)c1coc(CN2CCN(C(=O)CC(c3ccccc3)c3ccc(Br)cc3)CC2)n1 (centres undefined)
IC50 [3]: 21100 nM | inhibition [2]: 42.8%

Cc1ccc2nc(CN3CCN(C(=O)CC(c4ccc(Br)cc4)c4cccc(F)c4)CC3)oc2c1 (centres undefined)
inhibition [2]: 18%

Cc1ccc2nc(CN3CCN(C(=O)CC(c4ccc(Cl)cc4)c4cccc(F)c4)CC3)oc2c1 (centres undefined)
inhibition [2]: 32.2%

COC(=O)c1coc(CN2CCN(C(=O)CC(c3ccc(F)cc3)c3ccc(F)cc3)CC2)n1
inhibition [2]: 33.5%

Cc1ccc2nc(CN3CCN(C(=O)CC(c4ccc(F)cc4)c4ccc(F)cc4)CC3)oc2c1
inhibition [2]: 30.9%

COC(=O)c1coc(CN2CCN(C(=O)CC(c3ccccc3)c3ccc(Cl)cc3)CC2)n1 (centres undefined)
inhibition [2]: 35%

COC(=O)c1coc(CN2CCN(C(=O)CC(c3ccc(F)cc3)c3ccc(OC)cc3)CC2)n1 (centres undefined)
inhibition [2]: 24.5%

COC(=O)c1coc(CN2CCN(C(=O)CC(c3ccccc3)c3ccc(F)cc3)CC2)n1 (centres undefined)
inhibition [2]: 27.7%
